Source: PubChem BioAssay
PG9 Ab binder = binders of HIV-1 gp120 antibody PG9, primary screen, biochemical, TR-FRET; actives 0.43% (n = 360,000); inhibition, % at 6.7 µM; HIV-1 gp120 / PG9 antibody interaction; AID 624416, 2012; TR-FRET gp120-PG9 antibody binding; in the data active means inhibition above about 8.5%
NR2E3 ag-1 = inhibitors of NR2E3-RetCOR corepressor binding, primary screen, NR2E3 agonist project, biochemical, TR-FRET, GST-NR2E3, biotin-RetCOR; actives 0.12% (n = 320,000); Photoreceptor-specific nuclear receptor (Homo sapiens), Q9Y5X4; 1536-well; inhibition of corepressor binding, % at 4.78 µM;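 active means percent inhibition above the cutoff of mean plus 3 SD of all tested compounds, set per screening campaign, cut at about 20% in these data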;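 further: 0% = DMSO wells and 100% = biotin wells as full block of FRET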
Target sequence (Q9Y5X4 whole entry, looked up): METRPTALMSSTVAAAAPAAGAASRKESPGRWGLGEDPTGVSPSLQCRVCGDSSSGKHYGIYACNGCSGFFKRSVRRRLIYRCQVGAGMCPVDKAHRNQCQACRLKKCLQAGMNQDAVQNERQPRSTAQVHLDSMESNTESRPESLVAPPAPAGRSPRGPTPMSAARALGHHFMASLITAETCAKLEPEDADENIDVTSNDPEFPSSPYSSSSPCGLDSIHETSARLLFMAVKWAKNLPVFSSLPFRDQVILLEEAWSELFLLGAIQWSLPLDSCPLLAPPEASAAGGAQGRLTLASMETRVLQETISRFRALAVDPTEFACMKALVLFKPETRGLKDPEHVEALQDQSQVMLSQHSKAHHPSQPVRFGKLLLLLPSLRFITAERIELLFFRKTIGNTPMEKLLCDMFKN
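System: GST-NR2E3 and biotin-RetCOR proteins; probe or stimulus: 7 nM biotin-RetCOR; doses: compound at 4.8 µM, single dose; schedule: Compound–protein incubation for 5 h at 4 °C; detection: time-resolved FRET; read-out: percent inhibition; controls: biotin wells as high control, 0.6% DMSO wells as low control; format: 1536-well plates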
NR2E3 ag-2 = NR2E3 agonists in two-hybrid cells, primary screen, cell-based, luminescence, CHO-S, Gal4-NCOR/VP16-NR2E3; luciferase; actives 0.35% (n = 360,000); Photoreceptor-specific nuclear receptor (Homo sapiens), Q9Y5X4; inhibition of corepressor binding, % at 3.98 µM;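 active means inhibition above the mean of all tested compounds plus 3 SD, cut at about 70% in these data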;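 further: 0% = DMSO with NR2E3 transfected cells and 100% = cells lacking NR2E3 construct; higher means lower luciferase signal from less NR2E3 corepressor binding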
SKN-1 inh = suppressors of acrylamide-induced Pgst-4::GFP reporter in worms, primary screen, SKN-1 inhibitor project, whole organism, uHTS, GFP/RFP fluorescence ratio, strain VP596; C. elegans VP596 Pgst-4::GFP/RFP ratio, 24 h; inhibition, % at 21.8 µM; actives 0.49% (n = 360,000);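 active means interference check ratio from 0.5 to 1.5 plus GFP to RFP signal ratio inhibition reaching or exceeding a fixed threshold, cut at about 30% in these data, passing the limit was not always enough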
NR1D1 modulator = modulators of Rev-erb alpha DNA binding, primary screen, biochemical, FITC-DNA, fluorescence polarization, uHTS; Rev-erbα–FITC-DNA binding, 90 min; activity, % at 10 µM; actives 0.79% (n = 370,000); AID 1259318, 2017;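 active means activity above about 14%, limit read from the data; passing the limit was not always enough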;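 further: 0% = DMSO wells with 35 nM protein and 100% = DMSO wells with 750 nM protein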
MT1-MMP act inh = blockers of MT1-MMP proenzyme processing, primary screen, HT1080 RFP-PRO-GFP cells, GFP/RFP fluorescence; Matrix metalloproteinase-14 (Homo sapiens), P50281; GFP/RFP ratio fluorescence, overnight; percent of plate control window, DMSO zero; GFP/RFP ratio change, % at 20 µM; actives 0.061% (n = 360,000); AID 651647, 2012;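 active means GFP/RFP ratio change of at least 30% with cell ATP level not reduced by more than half and red fluorescence within 50% of control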
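Assay system: RFP-PRO-GFP reporter HT1080 cells; read-out basis: GFP/RFP fluorescence ratio; benchmarks: DMSO wells and RFP-L50D-GFP cells; doses: 20 µM single dose, 1% DMSO; schedule: overnight cell settling, then overnight compound exposure, 37 °C, 5% CO2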
Numbers without * were called inactive; · = not tested or not shown; ! = not active in a repeat. Rows were chosen to be rich in hits. Some 1.9% of all compounds tested hit in one or more screens of this group.

SMILES	PG9 Ab binder	NR2E3 ag-1	NR2E3 ag-2	SKN-1 inh	NR1D1 modulator	MT1-MMP act inh
c1ccc(OCc2nc(-c3cccs3)no2)cc1	-2	2	-87	40*	-3	5
Clc1ccc(Cc2noc(-c3cccs3)n2)cc1	-1	3	-39	82*	2	-1
CCCCCn1cnc2sc(-c3ccccc3)cc2c1=O	0	-1	-96	40*	-3	-4
Cc1ccc(-c2nnc(SCC(=O)Nc3ccc(-c4nc5ccc(C)cc5s4)cc3)n2Cc2ccco2)cc1	·	·	·	·	-1	·
COCCN(C(=O)/C=C/c1ccccc1)c1c(N)n(Cc2ccccc2)c(=O)[nH]c1=O	1	0	14	52*	-5	-12
CC1Cc2cc(/C(O)=C3/C(=O)C(=O)N(CCN4CCOCC4)C3c3cccc(Cl)c3)ccc2O1 (stereo not given)	11*	11	6	16	-6	4
Clc1nssc1=Nc1ccc(Br)cc1	3	·	-10	94*	7	1
O=C(Nc1ccc(Cl)c(C(F)(F)F)c1)c1ccncc1	-1	-2	3	-7	5	-5
O=Nc1c(O)ccc2cc(S(=O)(=O)O)ccc12	·	·	-30	17	·	5
COc1ccc(CNC(C)C2COc3ccccc3O2)c(OC)c1 (stereo not given)	1	0	4	37*	1	-4
Fc1ccc2cc(-c3ccccc3)ncc2c1	-1	·	-56	40*	-2	0
CCOC(=O)[C@]12CCCCC/C=C\1N(CCc1ccc(Cl)cc1)C(=O)[C@H]2CC(=O)NCCCCc1ccccc1	·	·	·	·	4	·
Cc1cc(OCC(O)CN2CCN(C)CC2)ccc1C(C)C (stereo not given)	-3	-1	5	36*!	0	2
Fc1ccc(COc2ccc(-c3nnco3)cc2)c(Cl)c1	-1	5	-112	87*	10	2
N#Cc1cc2c(nc1SCC(=O)Nc1nccs1)CCCCC2	37*	15	-131	-6	23	-3
OCc1cccc(-c2csc(C(O)(c3ccccc3)C(F)(F)F)n2)c1 (stereo not given)	-1	·	-17	35*	6	1
CCOC(=O)C1=C(C(C)=O)C(c2cccnc2)C(C#N)=C(N)O1 (stereo not given)	-1	-6	-5	4	-8	-4
O=C(Nc1ccccc1)OCCCc1ccccc1	-1	-1	-57	35*	1	2
O=C(CNS(=O)(=O)c1ccccc1)N1CCN(c2ncccn2)CC1	·	·	·	·	-7	·
Cc1ccc(OCc2nnc(SCC(=O)Nc3ccc(OCc4ccccc4)cc3)n2-c2ccc(Cl)cc2)cc1	·	·	·	·	-3	·
COc1ccc2c(c1)c(C(O)CN1CCN(Cc3ccc4c(c3)OCO4)CC1)c(C)n2C (stereo not given)	-1	4	-31	44*	1	-10
c1cncc(-c2nn3c(Cn4nnc5ccccc54)nnc3s2)c1	-1	3	4	-9	0	-12
OC(c1ccccc1)(c1ccccc1)C1CCN(CCCOc2ccc(-c3cncnc3)cc2)CC1	-2	·	·	·	-5	·
Cc1ccccc1CN1CCCCC(NC(=O)c2ccc(F)c(F)c2)C1=O (stereo not given)	·	·	·	·	2	·
COc1cc(C2C(C(=O)c3ccco3)=C(O)C(=O)N2CCc2ccccc2)ccc1O (stereo not given)	-1	1	-26	13	-2	17
SMILES	PG9 Ab binder	NR2E3 ag-1	NR2E3 ag-2	SKN-1 inh	NR1D1 modulator	MT1-MMP act inh
O=C(O)c1ccc(Nc2ccc([N+](=O)[O-])c3nonc23)cc1	-7	·	10	44*	6	-1
Cc1cc(-c2csc(NC(=O)c3ccc(=O)n(C)n3)n2)c(C)n1CC1CCCO1 (stereo not given)	·	6	-5	39*	·	0
COCCNC(=O)c1ccc(-c2ccc(OC)cc2C)c2ccoc12	0	·	-56	36*	4	0
CCc1ccc2c(c1)NC(=O)C2(C)Cc1ccccc1 (stereo not given)	-3	·	-9	-2	-1	-5
CCCn1c(/C=C/c2ccccc2)nc2ccccc21	1	2	-59	0	0	-3
Cc1ccccc1CNC(=O)C1CCC(CNS(=O)(=O)c2cccc3cccnc23)CC1 (stereo not given)	·	·	·	·	-2	·
CSc1nnc2c(n1)C[C@H](c1ccccc1)[C@@H](C)[C@@H](C(=O)N1CCCC1)C2	·	·	·	·	-4	·
CCOC(=O)CCCNC(=O)OC1CCC12CCC(c1ccccc1)CC2 (stereo not given)	·	·	·	·	10	·
CCn1ncc2c(=O)c(C(=O)c3ccccc3)c[nH]c21	-1	·	·	·	12	·
CCCCS(=O)(=O)N1CCN(C(=O)C(=O)c2cccc(C(F)(F)F)c2)CC1	-3	·	·	·	-4	·
CCCOc1ccc(OCCSc2ncccn2)cc1	-1	1	-118	38*	-9	4
Nc1nc(Cl)nc2ccc(Br)cc12	0	8	12	8	3	-3
COC(=O)c1cc2c(c3c4ccccc4n(S(=O)(=O)c4ccc(C)cc4)c13)C(=O)N(C)C2	3	·	·	·	-3	·
CCOc1ccc(S(=O)(=O)Nc2cnc3ccccc3c2)cc1	3	0	99*	16	-9	0
CC(=O)N1/C(=C/c2ccc(N(C)C)cc2)C(=O)c2ccccc21	-9	·	-8	35*	-9	6
Cc1csc2nc(CNS(=O)(=O)c3ccc4c(c3)CCCC4)cn12	-3	2	24	36*	6	-1
COC/C=C/C1=CC2=CC(=O)C(C)(OC(=O)C3CCCC3)C(=O)C2=CO1 (stereo not given)	-2	2	11	36*	-2	3
NS(=O)(=O)c1ccc(CCNC(=O)c2ccc(Cl)s2)cc1	2	-2	-10	8	3	-7
O=C(NC1CCN(C(=S)Nc2ccc(Cl)cc2)CC1)c1ccco1	1	-1	-29	47*	-1	-1
CC(C)(C)CC(=O)NC(=S)N1CCCCCC1	2	1	6	81*	1	2
CCCOc1ccc(C(=O)Nc2ccc(Cl)cn2)cc1	-1	0	-70	41*	4	1
O=C(CCc1ccccc1)NC(=S)Nc1cccc(Br)c1	0	-2	-13	-7	-1	4
O=S(=O)(CC1NCCc2ccccc21)NCc1ccc(F)cc1 (stereo not given)	·	·	·	·	0	·
N/C(=N\OC(=O)Cc1cccs1)c1ccc([N+](=O)[O-])cc1	-2	0	-54	13	2	9
